High-throughput results deposited in PubChem by several laboratories.
Most compounds without a hit are left out; they make up all but 1.9% or so of the library.
GPR7 antagonist – human neuropeptides B/W receptor 1 antagonism; hit rate 1.1% among 290,000; GPR7-expressing cells, fluorescence antagonist assay; inhibition, % at 4.4 µM; P48145; in the data active means inhibition above about 16%, passing the limit was not always enough;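 further: cells stimulated with the agonist NPW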
p-CIP stab down – lowers stability of the mouse p/CIP coactivator protein; Q05BA5; F442A p/CIP-EGFP cells, EGFP fluorescence, 16 h; decrease of EGFP signal, % at 10 µM; hit rate 0.01% among 290,000; AID 1984;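 active means EGFP signal decrease of at least 30% at 10 µM or well 3 SD below plate mean, unless failing retest; inactive means the rest, including hits failing retest or dose response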
core dimer inh – blocks dimerization of HCV core protein. TR-FRET GST/Flag-core106 dimerization, 1536-well. inhibition, % at 5 µM. hit rate 0.33% among 300,000. AID 1899;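 active means inhibition above the mean of all tested compounds plus 3 SD, set per screening campaign, cut at about 45% in these data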
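Material: GST/Flag-tagged HCV core106 proteins. Incubation: 4 h, 22.5 °C incubation. Read-out basis: inhibition (%) from 671 over 617 nm ratio. Measured by: TR-FRET, excitation 340 nm, emission 617 and 671 nm.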
HCV NS3 hel inh – HCV NS3 helicase inhibition; hit rate 0.56% among 290,000; NS3 helicase DNA unwinding, Cy5 molecular beacon fluorescence; inhibition, % at 10.9 µM; AID 1800;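 active means inhibition above the mean of all tested compounds plus 3 SD, set per campaign, cut at about 35% in these data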
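test system = hepatitis C virus NS3 helicase domain fragment enzyme | reagent = annealed dual-labelled DNA beacon duplex, ATP-started | times = 1 h at 25 °C | detection = Cy5 fluorescence, 0 and 60 min reads | read-out basis = percent inhibition from t60/t0 fluorescence ratio | control set = DMSO and thioflavine S | replication = one well per compound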
FID counter – displaces DNA intercalator in HCV helicase counter-screen; inhibition, % at 7.9 µM; DNA fluorescent intercalator displacement, fluorescence; hit rate 0.17% among 290,000; AID 1845; in the data active means inhibition above about 37%;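 further: higher means more ethidium bromide displaced from hairpin DNA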
Of the large screens only hits and unclear results are named; the others gave an inactive call.

CNC(=S)N1CCN(c2ccc([N+](=O)[O-])cc2)CC1	none
Fc1ccc([C@@H]2CCNC[C@H]2COc2ccc3c(c2)OCO3)cc1	GPR7 antagonist 31.8
Cc1cc(C)cc(NC(=S)/C(=C(\[O-])c2ccc(Cl)cc2Cl)[n+]2ccccc2)c1	GPR7 antagonist 16.1
O=C(Nc1nccs1)c1cc2c(s1)-c1ccccc1OC2	GPR7 antagonist 16.9
Cc1cccc(N2CC(C(=O)Nc3nnc(SCC(=O)NCC4CCCO4)s3)CC2=O)c1 (configuration not stated)	core dimer inh 65
Cc1cccc(OCC(=O)Nc2ccc3c(c2)C(=O)NC3=O)c1	none
O=C(Nc1sc(-c2ccccc2)cc1C(=O)O)c1ccccc1	none
COc1ccccc1-c1cc(C(=O)Nc2sc3c(c2C#N)CCC(C)C3)c2ccccc2n1 (configuration not stated)	core dimer inh 46.9
Fc1ccc(C2N(c3ccccc3)C(=S)N3CCCN23)cc1 (configuration not stated)	none
CC1CCC(C(C)C)C(OC(=O)Cn2c(-c3ccc(Br)cc3)[n+](C)c3ccccc32)C1 (configuration not stated)	GPR7 antagonist 74
CCOC(=O)c1c(-c2ccccc2)oc2ccc(OCC)cc12	none
CC(=O)N1CCc2cc(S(=O)(=O)CCC(=O)Nc3ccccc3F)ccc21	none
COCC(C)NC(=O)c1ccc2c(c1)S(=O)(=O)c1ccccc1C2=O (configuration not stated)	none
COc1ccc(CCn2c(-c3ccco3)nc3nc4ccccc4nc32)cc1	core dimer inh 56
N#Cc1nccnc1S(=O)(=O)c1cccs1	GPR7 antagonist 18.3
CCc1ccc(OC(=O)Nc2ccccc2)cc1	none (no result: core dimer inh)
COc1ccc(CC(=O)Nc2ccc(C(C)=O)cc2)cc1	GPR7 antagonist 25.1
O=C(CSc1nc2ncc(Cl)cc2[nH]1)NCC(=O)Nc1ccc(F)c(F)c1F	none
O=C(Nc1ccccc1)C1Cc2ccccc2CN1C(=O)c1ccco1 (configuration not stated)	core dimer inh 58.6
COc1nc(N/N=C/c2cc3c(cc2Br)OCO3)nc(N2CCOCC2)n1	none
Cc1cccc(Nc2ncnc3nc[nH]c23)c1	GPR7 antagonist 19
COc1ccc(CCNC(=O)c2cc3c(=O)n4cccc(C)c4nc3n(CCCN3CCOCC3)c2=N)cc1	FID counter 54
CSc1nc(C)c2c(n1)N(c1ccc(F)cc1)CC2	none
O=C(CSc1nccn1-c1ccc(F)cc1)Nc1ccc2c(c1)OCO2	none
CC1(C)C(/C=C/C=C/C=C/C=C2\N(CCCCS(=O)(=O)O)c3ccc4ccccc4c3C2(C)C)=[N+](CCCCS(=O)(=O)[O-])c2ccc3ccccc3c21	core dimer inh 69 (no result: GPR7 antagonist, p-CIP stab down, HCV NS3 hel inh, FID counter)
CCOC(=O)N1CCN(C(=O)c2cn(-c3ccc(C)c(C)c3)c(=O)c3ccccc23)CC1	GPR7 antagonist 74.7 (no result: core dimer inh)
Fc1cccc(CN2CCN(Cc3nc(CCc4ccccc4)no3)CC2)c1	none
COc1cc(/C=N/c2oc(C)c(C)c2C#N)cc(Br)c1O	none
Cc1ccc(C2=NN=C(NC(=O)CSc3nc(C)cc(C)n3)SC2)cc1	none
C/C=C/C=C\C(=O)Nc1cccc(C2=NOC3(C2)C[C@@H](C(N)=O)N(C(=O)/C(C)=C/C)C3)c1 (some centres not stated)	core dimer inh 52.3 (no result: GPR7 antagonist, HCV NS3 hel inh, FID counter)
Cc1ccc2[nH]c(C)c(CCNC(=O)c3cc4cc([N+](=O)[O-])ccc4oc3=O)c2c1	core dimer inh 50
CC1CCC(C(C)C)C(OC(=O)Cn2c(-c3ccc(Cl)cc3)[n+](C)c3ccccc32)C1 (configuration not stated)	GPR7 antagonist 60
COc1cccc(NC(=O)CN(C)C(=O)CCc2nc3sc4c(c3c(=O)[nH]2)CCCC4)c1	core dimer inh 49.2
Cc1ccc(-n2nnnc2SCC(=O)NC2CC2)cc1C	none
Cn1c(CCNS(=O)(=O)c2ccccc2)nnc1SCc1cccnc1	none
O=C(Nc1ccccc1)C1C2CCC3C(CCC21)C3(Cl)Cl (configuration not stated)	none
Cc1ccccc1-c1cc(C(=O)O)nn1CC1CC(c2cccc([N+](=O)[O-])c2)=NO1 (configuration not stated)	none (no result: GPR7 antagonist, p-CIP stab down, HCV NS3 hel inh, FID counter)
Cc1ccccc1/C=C/C1=NCCN1	none (no result: GPR7 antagonist, p-CIP stab down, HCV NS3 hel inh, FID counter)
N#CC1=C2SCC(O)(c3ccccc3)N2C(=O)CC1c1ccccc1 (configuration not stated)	GPR7 antagonist 16.9
CCOc1ccccc1N1Cc2cc(C)c(C)cc2C1	core dimer inh 66.7
Cc1ccc(-n2cccc2/C=C2/C(=N)N3C(=NC2=O)SN=C3S(C)(=O)=O)cc1	core dimer inh 57.2
CC1CCCN(C(=O)CNC(=O)c2ccco2)C1 (configuration not stated)	none
N#C[C@@H]1[C@@H]2C(=O)N(c3ccc4c(c3)OCCO4)C(=O)[C@@H]2C2c3ccccc3C=CN21 (some centres not stated)	core dimer inh 51.9
CN(C)C(=O)[C@H]1C[C@H]1[C@@H](O)[C@H](CO)NC(=O)[C@H](COCc1ccccc1)NC(=O)OC(C)(C)C	none
OCC[C@H]1C[C@@H](O)[C@H](O)[C@]2(OCCc3ccccc32)O1	none (no result: GPR7 antagonist, p-CIP stab down, HCV NS3 hel inh, FID counter)
CCC(=O)NC(c1ccc(OC)cc1)c1c(O)ccc2ccccc12 (configuration not stated)	p-CIP stab down 34
Cc1oc(-c2ccc(Cl)cc2)cc1-c1nn2c(-c3ccoc3C)nnc2s1	core dimer inh 83.5, HCV NS3 hel inh 42.3
CSc1ccc2c(c1)C(N1CCN(C)CC1)Cc1ccccc1S2 (configuration not stated)	GPR7 antagonist 35.1
Cc1ccc(C(=O)Nc2cccnc2N2CCN(C)CC2)cc1	none
CCOC(=O)Nc1c(Cl)n(C)c(=O)n(C)c1=O	none
O=C(CCCNC(=O)c1ccc(Cl)cc1)Nc1ccc(Br)cc1	none
CN(C)CCCNC(=S)NCC(c1ccc(Cl)cc1Cl)c1c[nH]c2ccccc12 (configuration not stated)	GPR7 antagonist 75
COc1cccc(CNCc2ccccc2Br)c1OC	none
Cc1ccc(-n2c(N)c(C(=O)Nc3c(C)n(C)n(-c4ccccc4)c3=O)c3nc4ccccc4nc32)cc1C	HCV NS3 hel inh 72.0
O=C(NCCCN1CCCC1=O)c1c(O)nc2ccccn2c1=O	none
Cc1onc(-c2ccccc2)c1C(=O)OCC(=O)NC(=O)c1ccccc1	none (no result: GPR7 antagonist, p-CIP stab down, HCV NS3 hel inh, FID counter)
CCOc1ccc(-n2cc(C(=O)Nc3cccc(Cl)c3)c3cc(OC)c(OC)cc3c2=O)cc1	core dimer inh 47.8
CC[n+]1ccc(/C=C/c2ccc(N(C)C)cc2)c2ccccc21	FID counter 57 (no result: core dimer inh)
O=[N+]([O-])c1ccccc1NCCNS(=O)(=O)c1ccc(Cl)cc1	none
CC(Sc1nnc(-c2cccnc2)n1C)C(=O)N1CCOCC1 (configuration not stated)	none (no result: GPR7 antagonist, p-CIP stab down, HCV NS3 hel inh, FID counter)
O=C(Nc1cccc(Cl)c1)C1C2CCC3C(CCC21)C3(Cl)Cl (configuration not stated)	GPR7 antagonist 41.5
Cc1ccc(NC(=O)c2cc(-c3ccc(C)o3)nc3ccccc23)cc1	none
